The values below come from ChEMBL document CHEMBL4673335, “Store-Operated Calcium Entry as a Therapeutic Target in Acute Pancreatitis: Discovery and Development of Drug-Like SOCE Inhibitors” (J Med Chem, 2020).

In brackets after ≈: the same amount, converted by molar mass. Activity calls are given as the source filed them. The rule behind the calls is not given here.

A short description of data set [1]: Inhibition of CRAC (unknown origin). Further details: species or system Homo sapiens.
For data set [2], the target named is T1, ORAI1/STIM1 (Homo sapiens) (UniProt Q96D31+Q13586). Nature of the data set: Inhibition of STIM1/Orai1 (unknown origin) expressed in HEK293 cells assessed as reduction in tBHQ-induced calcium response at 10 uM relative to control. In kind it is cell-based. A digest of the protocol:
(§1)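 HEK cells, calcium imaging by fluorescence microscopy. Ca2+ added after 600 s and intracellular levels recorded. Traces averaged over 200 cells, then scored as AUC, peak amplitude and slope of the Ca2+ rise versus untreated control. Compound working solutions diluted from a 50 mM DMSO stock to 0.1% DMSO in physiologic buffer.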

Data set [3] concerns HEK293. The data set is described as follows: Cytotoxicity in HEK293 cells assessed as cell viability at 10 uM after 24 hrs by MTT assay. Conditions: human, hek293, 24 h. In kind it is cell-based. In a few lines:
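MTT viability assay. HEK cells seeded at 20,000 per well, treated 24 h after plating for a further 24 h. MTT at 0.25 mg/mL final for 60 min at 37 °C. Crystals dissolved in isopropyl alcohol/HCl (1 M), absorbance read at 570 nm. Compounds diluted to 0.1% DMSO in culture medium.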
(Formazan colour is commonly taken as a measure of viable cells.)

The target in another data set is ORAI1/STIM1 (Homo sapiens, UniProt Q13586+Q96D31). The data set is described as follows: Inhibition of STIM1/Orai1 (unknown origin) expressed in HEK293 cells assessed as reduction in tBHQ-induced calcium response. In kind it is cell-based.
Chain of ORAI1/STIM1 (Q96D31 whole entry): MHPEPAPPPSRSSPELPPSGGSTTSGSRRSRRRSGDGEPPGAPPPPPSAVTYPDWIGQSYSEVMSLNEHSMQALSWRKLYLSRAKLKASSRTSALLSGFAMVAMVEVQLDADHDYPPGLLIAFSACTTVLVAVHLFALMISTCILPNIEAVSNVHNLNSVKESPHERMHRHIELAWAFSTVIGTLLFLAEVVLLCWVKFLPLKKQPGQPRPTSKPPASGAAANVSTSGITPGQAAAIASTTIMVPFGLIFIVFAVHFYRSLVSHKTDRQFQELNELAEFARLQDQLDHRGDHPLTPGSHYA
Chain of ORAI1/STIM1 (Q13586 whole entry): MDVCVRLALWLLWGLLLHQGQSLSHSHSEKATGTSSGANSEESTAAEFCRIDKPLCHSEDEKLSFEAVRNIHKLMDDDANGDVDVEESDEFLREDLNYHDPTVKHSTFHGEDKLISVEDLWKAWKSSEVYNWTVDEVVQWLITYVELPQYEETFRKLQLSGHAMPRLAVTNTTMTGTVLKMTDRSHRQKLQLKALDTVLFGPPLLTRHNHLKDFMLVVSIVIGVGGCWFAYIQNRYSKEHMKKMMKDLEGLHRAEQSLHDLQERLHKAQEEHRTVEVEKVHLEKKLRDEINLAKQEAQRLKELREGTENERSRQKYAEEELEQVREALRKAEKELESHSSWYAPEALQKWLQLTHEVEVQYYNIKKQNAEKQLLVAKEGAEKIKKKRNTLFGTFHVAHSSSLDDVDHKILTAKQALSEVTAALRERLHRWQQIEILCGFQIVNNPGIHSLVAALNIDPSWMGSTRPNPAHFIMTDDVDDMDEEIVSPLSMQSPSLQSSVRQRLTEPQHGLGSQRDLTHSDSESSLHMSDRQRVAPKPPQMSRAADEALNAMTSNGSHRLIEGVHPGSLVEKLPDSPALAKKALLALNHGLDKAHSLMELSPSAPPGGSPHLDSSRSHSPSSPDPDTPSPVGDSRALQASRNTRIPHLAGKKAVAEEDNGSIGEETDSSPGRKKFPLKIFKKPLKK
In data set [4] the target is T1, ORAI1/STIM1 (Homo sapiens). The data set is described as follows: Inhibition of STIM1/Orai1 (unknown origin) expressed in HEK293 cells assessed as reduction in tBHQ-induced calcium response by measuring decrease in calcium entry AUC at 10 uM relative to control. Format: cell-based. A digest of the protocol: as §1
The target in data set [5] is T1, ORAI1/STIM1 (Homo sapiens). Nature of the data set: Inhibition of STIM1/Orai1 (unknown origin) expressed in HEK293 cells assessed as reduction in tBHQ-induced calcium response by measuring decrease in peak amplitude of calcium entry at 10 uM relative to control. In kind it is cell-based. A digest of the protocol: as §1
The target in data set [6] is T1, ORAI1/STIM1 (Homo sapiens). Nature of the data set: Inhibition of STIM1/Orai1 (unknown origin) expressed in HEK293 cells assessed as reduction in tBHQ-induced calcium response by measuring decrease in slope of calcium entry at 10 uM relative to control. Format: cell-based. In a few lines: as §1
Data set [7] relates to HEK293. The data set is described as follows: Cytotoxicity in HEK293 cells assessed as cell viability at 50 uM after 72 hrs by MTT assay. Format: cell-based. Conditions: human, hek293, 72 h. In a few lines: (§2)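 MTT viability in HEK cells after 72 h treatment at 50 μM, with or without 100 μM uridine. MTT at 0.25 mg/mL final for 60 min at 37 °C, solubilized in isopropyl alcohol/HCl (1 M), absorbance read at 570 nm. Mean ± SEM, Student t-test against control.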

The test system of data set [8] is HEK293. Nature of the data set: Cytotoxicity in HEK293 cells assessed as cell viability at 50 uM after 72 hrs in presence of excess uridine by MTT assay. In kind it is cell-based. Conditions: human, hek293, 72 h. In a few lines: as §2
Data set [9] in a line: Thermodynamic aqueous solubility. In kind it is physicochemical. Conditions: read-out: Therm_solubility. In a few lines: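 About 3 mg compound in 3 mL deionized water, vortexed, sonicated 5 min, then shaken overnight at 25 °C. Filtered through a 0.22 μm membrane, DMSO added, diluted about 1:10 in water. Quantified by LC–UV against DMSO standard solutions.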
Data set [10] can be described thus: Metabolic stability in mouse liver microsomes assessed as compound remaining after 1 hr. Format: ADME, Microsome. As to conditions: read-out: Stabilty. In a few lines: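 Pooled male CD-1 mouse liver microsomes (20 mg/mL protein stock), NADPH-activated. Substrate at 5 μM. Residual parent measured after 1 h incubation.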
(Liver microsomes are a subcellular fraction often used to study metabolism.)

Data set [11] in a line: Drug metabolism in mouse liver microsomes assessed as amide hydrolysis. In kind it is ADME, Microsome. In a few lines:
(§3)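 Pooled male CD-1 mouse liver microsomes, phase I and glucuronidation (phase II) incubations. Substrate at 50 μM. Metabolites characterized by HRMS. For metabolic activation studies, 3 mM GSH added as trapping agent.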

A short description of data set [12]: Drug metabolism in mouse liver microsomes assessed as O-demethylation. In kind it is ADME, Microsome. In a few lines:
as §3

Data set [13] concerns Mus musculus. The data set is described as follows: Anti pancreatitis activity in C57BL/6 mouse model of cerulein-induced acute pancreatitis assessed as amelioration of histological scores at 10 mg/kg, ip administered 30 and 150 mins after the first cerulein injection measured 5 hrs after first cerulein injection by H and E staining based assay. Format: functional, organism-based. In a few lines:
(§4)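 Acute pancreatitis induced in mice by i.p. cerulein injections. Test agent given i.p. at 10 mg/kg, 30 and 150 min after the first cerulein injection. Pancreas collected 5 h after the first cerulein injection, H&E stained and scored histologically for inflammation and edema.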

In data set [14] the test system is Mus musculus. Nature of the data set: Anti pancreatitis activity in C57BL/6 mouse model of cerulein-induced acute pancreatitis assessed as reduction of inflammation and edema at 10 mg/kg, ip administered 30 and 150 mins after the first cerulein injection measured 5 hrs after first cerulein injection by H and E staining based assay. In kind it is functional, organism-based. In a few lines: as §4

Data set [15] is described as follows: Thermodynamic aqueous solubility at 6 mg/mL in saline containing 10% DMSO + 20% PEG400. As to conditions: buffer.
Data set [16] in a line: Drug metabolism in mouse liver microsomes assessed as O-demethylation by high-resolution mass spectrometry. In kind it is ADME, Microsome. A digest of the protocol: as §3
Data set [17] can be described thus: Drug metabolism in mouse liver microsomes assessed as oxidation by high-resolution mass spectrometry. In kind it is ADME, Microsome. A digest of the protocol: as §3
A short description of data set [18]: Drug metabolism in mouse liver microsomes assessed as hydroxylation by high-resolution mass spectrometry. Format: ADME, Microsome. In a few lines:
as §3

The nature of data set [19]: Drug metabolism in mouse liver microsomes assessed as acyl glucuronide metabolite formation in presence of UDPGA by high-resolution mass spectrometry. In kind it is ADME, Microsome. In a few lines: as §3
Data set [20] is described as follows: Half life in C57BL/6 mouse at 7 mg/kg, iv dosed as single administration measured up to 24 hrs. Format: ADME, organism-based. Conditions: in vivo.
Data set [21] in a line: Clearance in C57BL/6 mouse at 7 mg/kg, iv dosed as single administration measured up to 24 hrs. In kind it is ADME, organism-based. As to conditions: in vivo.
Data set [22] in a line: Volume of distribution in C57BL/6 mouse at 7 mg/kg, iv dosed as single administration measured up to 24 hrs. Conditions: in vivo. Format: ADME, organism-based.
A short description of data set [23]: Cmax in C57BL/6 mouse at 7 mg/kg, iv dosed as single administration measured up to 24 hrs. Conditions: in vivo. Format: ADME, organism-based. Details: route intravenous, dose 7 mg/kg, time <=24.
Data set [24] deals with HEK293. The data set is described as follows: Cytotoxicity in HEK293 cells assessed as cell viability up to 60 uM after 72 hrs in presence of excess uridine by MTT assay. As to conditions: human, hek293, 72 h. In kind it is cell-based.
The nature of data set [25]: Half life in C57BL/6 mouse ip dosed as single administration measured up to 24 hrs. As to conditions: in vivo.
The target in data set [26] is T1, ORAI1/STIM1 (Homo sapiens). Nature of the data set: Activation of STIM1/Orai1 (unknown origin) expressed in HEK293 cells assessed as increase in tBHQ-induced calcium response by measuring increase in peak amplitude of calcium entry at 10 uM relative to control. In kind it is cell-based. Conditions: filed as opener, dose 3.0 µM, in the assay text read “at 3 uM” for “at 10 uM”. A digest of the protocol:
as §1

The target of data set [27] is T1, ORAI1/STIM1 (Homo sapiens). Nature of the data set: Activation of STIM1/Orai1 (unknown origin) expressed in HEK293 cells assessed as increase in tBHQ-induced calcium response by measuring increase in AUC of calcium entry at 10 uM relative to control. Conditions: filed as opener, dose 3.0 µM, in the assay text read “at 3 uM” for “at 10 uM”. Format: cell-based. In a few lines:
as §1

T1 sequence (Q13586 23-685 partner limits assumed): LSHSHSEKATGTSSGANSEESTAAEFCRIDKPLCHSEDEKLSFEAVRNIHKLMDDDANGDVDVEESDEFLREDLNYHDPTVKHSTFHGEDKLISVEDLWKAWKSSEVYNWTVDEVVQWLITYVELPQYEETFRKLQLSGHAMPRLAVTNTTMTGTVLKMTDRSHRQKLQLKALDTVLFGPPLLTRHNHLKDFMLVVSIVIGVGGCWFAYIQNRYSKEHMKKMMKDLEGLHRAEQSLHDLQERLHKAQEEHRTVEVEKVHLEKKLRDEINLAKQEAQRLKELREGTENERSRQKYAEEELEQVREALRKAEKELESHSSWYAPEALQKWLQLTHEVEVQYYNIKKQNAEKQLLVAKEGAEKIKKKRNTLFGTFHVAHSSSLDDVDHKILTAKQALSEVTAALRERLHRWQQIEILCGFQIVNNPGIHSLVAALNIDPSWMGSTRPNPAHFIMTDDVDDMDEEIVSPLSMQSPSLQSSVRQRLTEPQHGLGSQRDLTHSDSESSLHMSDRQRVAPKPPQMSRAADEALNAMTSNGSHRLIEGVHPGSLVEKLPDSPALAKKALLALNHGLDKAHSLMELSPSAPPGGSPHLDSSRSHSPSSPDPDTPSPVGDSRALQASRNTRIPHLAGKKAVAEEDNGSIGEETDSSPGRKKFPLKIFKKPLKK
T1 sequence (Q96D31 whole entry): as the sequence (Q96D31 whole entry) above

As to `COc1ccc(OC)c(-c2ccc(NC(=O)c3ccncc3F)cc2)c1`, the IC50 – broadly, the concentration that gives 50% inhibition – was found to be 1400 nM in data set [1] and 228 nM on ORAI1/STIM1. Moreover, the inhibition (as a rule, how much of the control response was suppressed) in data set [2] (dose 10.0 µM) was found to be 90.8%. Besides, the values for the Activity in the data set on HEK293 [3], in the data set on HEK293 [7] and in the data set with HEK293 [8] were 75.8%, “Toxic” and “Non-Toxic”, respectively. The inhibition entry in [4], in data set [5] and in [6] was “Active” throughout. Besides, the solubility thermodynamic in data set [9] worked out at 0.28 µg/mL (≈ 0.795 µM). The remaining at 1 h in [10] is 15%. Moreover, the Drug metabolism result in data set [11] and in data set [12] was “Metabolite_Detected” throughout.

Take `COc1cccc(-c2ccc(-n3cc(-c4cccc(C(=O)O)c4)nn3)cc2)c1OC` [listing 1 of 2 here]: the inhibition in data set [2] (dose 3.0 µM, in the assay text read “at 3 uM” for “at 10 uM”) came out at 96.5%. Further, the inhibition result in [4], in [5] and in [6] was “Active” throughout. Besides, the outcome with Mus musculus [13] and with Mus musculus [14] was Active.

`COc1cccc(-c2ccc(-n3cc(-c4cccc(C(=O)[O-])c4)nn3)cc2)c1OC.[Na+]`: in data set [9], the solubility thermodynamic came out at 1530 µg/mL. The remaining at 1 h in data set [10] was 75%. Moreover, the Therm_solubility entry in [15] is given as “Soluble”.

Regarding `COc1cccc(-c2ccc(-n3cc(-c4cccc(C(=O)O)c4)nn3)cc2)c1OC` [listing 2 of 2 here], the Activity in the data set on HEK293 [3] is given as 85.6%; in the data set with HEK293 [7], “Non-Toxic”; in the data set on HEK293 [8], “Non-Toxic”; in the data set on HEK293 [24] it was “Non-Toxic”. Further, the concentration for half-maximal inhibition (IC50) on ORAI1/STIM1 is 851 nM. Further, the Drug metabolism entry in [16], in data set [17], in data set [18] and in [19] was “Metabolite_Detected” each time. For the same compound, in [20], the t1/2 came out at 3.2 h. The compound also registered a CL in data set [21] of 8.3 mL/min/kg. Further, the Vd (usually the apparent volume that relates the amount in the body to the concentration in plasma or blood) in data set [22] stood at 2.3 L/kg. The highest concentration (Cmax) (in general, the maximum level reached in the sampled fluid or tissue) in [23] came out at 16800 ng/mL.

Consider `CCCC(C)OC(=O)c1cnn(-c2ccc(-n3cc(-c4cccc(C(=O)O)c4)nn3)cc2)c1C(F)(F)F` (stereo not drawn), for which, in data set [25], the half-life (as a rule, the time in which the quantity being followed falls by half) is 1.3 h.

With `COc1cccc(OC)c1-c1ccc(-c2cn(-c3cccc(C(=O)O)c3)nn2)cc1`, the outcome in [26] and in data set [27] was Active.
